Mdm2-MdmX inh – human Mdm2/MdmX binding inhibition | inhibition, % at 8 µM | AID 485346 | SaOS-2 split-luciferase Mdm2/MdmX complementation, luminescence | 330,000 tested, 3% active;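 active means inhibition of at least 50% at 8 µM in the primary screen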
Target sequence (O15151 whole entry, looked up): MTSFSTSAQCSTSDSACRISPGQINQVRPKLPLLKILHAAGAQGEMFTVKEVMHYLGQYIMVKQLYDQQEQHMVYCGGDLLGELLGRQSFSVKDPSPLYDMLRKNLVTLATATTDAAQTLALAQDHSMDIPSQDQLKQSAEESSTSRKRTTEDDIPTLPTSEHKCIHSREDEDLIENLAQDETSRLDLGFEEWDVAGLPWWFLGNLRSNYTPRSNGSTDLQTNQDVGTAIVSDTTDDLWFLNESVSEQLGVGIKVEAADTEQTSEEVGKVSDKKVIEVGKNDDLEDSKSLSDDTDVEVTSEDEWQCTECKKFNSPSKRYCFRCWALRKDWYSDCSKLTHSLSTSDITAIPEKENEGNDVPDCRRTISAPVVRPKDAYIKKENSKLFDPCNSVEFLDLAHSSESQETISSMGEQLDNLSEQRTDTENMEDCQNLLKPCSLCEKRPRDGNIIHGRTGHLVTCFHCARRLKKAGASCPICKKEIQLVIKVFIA
Target sequence (Q00987 whole entry, looked up): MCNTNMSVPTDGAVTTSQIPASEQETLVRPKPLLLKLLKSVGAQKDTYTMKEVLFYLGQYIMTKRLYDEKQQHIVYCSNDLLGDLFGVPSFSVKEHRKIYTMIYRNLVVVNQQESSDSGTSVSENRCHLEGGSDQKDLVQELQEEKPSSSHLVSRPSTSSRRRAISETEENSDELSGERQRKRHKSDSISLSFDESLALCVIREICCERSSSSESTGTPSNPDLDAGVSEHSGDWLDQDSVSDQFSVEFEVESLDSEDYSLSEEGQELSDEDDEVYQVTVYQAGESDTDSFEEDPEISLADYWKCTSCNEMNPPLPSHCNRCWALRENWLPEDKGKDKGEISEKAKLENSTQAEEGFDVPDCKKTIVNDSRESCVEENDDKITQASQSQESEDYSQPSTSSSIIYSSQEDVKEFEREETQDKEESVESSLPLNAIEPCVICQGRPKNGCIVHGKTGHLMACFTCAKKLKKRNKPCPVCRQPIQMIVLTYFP
SKKanGAS inh – inhibitors of SKKanGAS S. pyogenes growth in kanamycin (SK-promoter or general growth effect). BacTiter-Glo, 6 h. 300,000 tested, 1.3% active. inhibition, % at 7.5 µM;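 active means mean replicate score, as percent of positive control median, at least 50; inconclusive means mean below 50 but one replicate at or above 50; inactive means mean and every replicate below 50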;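 further: strain carries kanamycin resistance gene driven by streptokinase promoter and grows in 40 µg/ml kanamycin; loss of luminescence reflects streptokinase promoter inhibition or plain growth inhibition; 0% = median of DMSO wells and 100% = positive control at its reference dose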
CSC inhib – blocks cancer stem cells. cancer stem cell-like cells viability, luminescence. 300,000 tested, 1.1% active. inhibition, % at 7.5 µM; in the data active means inhibition above about 75%; inconclusive means no clear call, values can overlap the other calls; tested in HMLE shEcad cells
T cruzi inh – blocks replication of Trypanosoma cruzi; T. cruzi beta-gal in NIH3T3, luminescence, 90 h; inhibition, % (no concentration beside the values); 300,000 tested, 1.4% active; AID 1885;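 active means mean inhibition across valid replicates above about 55%, limit read from the data; inconclusive means mean below that limit but half or more replicates reach it; inactive means mean below it, under half of replicates reach it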;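 further: signal also drops with host cell toxicity which is not excluded here; 0% = plate median of DMSO wells and 100% = zero luminescence signal; higher percent means less beta-gal luminescence so fewer parasites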
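compound dosing = single 50 nL compound addition per well in DMSO | material = NIH/3T3 host cells with β-galactosidase reporter T. cruzi | input = 5,000 host fibroblasts per well | timing = ≥90 h infection period, 3 h prior cell attachment | read-out basis = percent inhibition of parasite-derived β-gal signal | detection = GalScreen β-gal luminescence, detergent lysis, 60 min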
aSyn UTR inh – 5' untranslated region of α-synuclein, MLPCN primary screen. AID 1813. 300,000 tested, 0.82% active. alpha-synuclein 5'UTR reporter, inhibitor activity. inhibition, % (tested at 7.5 µM); in the data active means inhibition above about 60%; inconclusive means no clear call, values can overlap the other calls;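 further: H4 neuroglioblastoma cells stably carrying SNCA 5'UTR luciferase fusion; 0% = DMSO wells and 100% = positive control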
Mdm2-MdmX conf – confirmation of human Mdm2/MdmX interaction inhibitors; inhibition, % at 8 µM; shares compounds with Mdm2-MdmX inh; 10,000 tested, 55% active; Mdm2-MdmX binding, luminescent assay; in the data active means inhibition above about 40%
FLuc counter – inhibits full-length luciferase, flagging false Mdm2/MdmX hits | shares compounds with Mdm2-MdmX inh | SaOS-2 full-length luciferase counterscreen, luminescence | inhibition, % at 8 µM | 6,200 tested, 77% active | AID 504607;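 active means mean inhibition at 8 µM reaching about 37%, which flags the compound as non-specific, limit read from the data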;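 further: p53-null SaOS-2 cells with luciferase driven by a doxycycline-inducible promoter; compound on cells about two nights before reading with doxycycline added after day one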
Starred values were filed as active, the others as inactive. This is a sample that favours compounds with a hit; in the whole collection about 5.4% have one here.

`CN(C)CCN[C@H]1CCC2C3CC=C4C[C@@H](O)CC[C@]4(C)C3CC[C@@]21C` (stereo partly specified) gave Mdm2-MdmX inh 23 and CSC inhib 38.
`Cc1ccc(OCCCC(=O)Nc2nc3ccccc3[nH]2)cc1` gave Mdm2-MdmX inh -1, SKKanGAS inh 7, T cruzi inh -1 and aSyn UTR inh -55.
COc1ccc2cc(C3CC(c4cccs4)=NN3C(C)=O)c(Cl)nc2c1 (stereo unspecified) was read as Mdm2-MdmX inh 55*, SKKanGAS inh -2, CSC inhib 10, T cruzi inh 5, aSyn UTR inh 13 and Mdm2-MdmX conf 3.
COc1ccc(/C=C2\SC(=S)N(CCC(=O)N3CCCCC3CCO)C2=O)cc1 (stereo unspecified) was read as Mdm2-MdmX inh 36, SKKanGAS inh 11, CSC inhib 8, T cruzi inh -7 and aSyn UTR inh 11.
For Cc1ccc(NC(=O)c2nc[nH]c2C(=O)NCCCNC(=O)c2[nH]cnc2C(=O)Nc2ccc(C)cc2)cc1 the results were Mdm2-MdmX inh 68*, CSC inhib 113* and Mdm2-MdmX conf 32.
`CC1CCN(c2c(NCc3ccc(C(=O)N4CCc5ccccc54)cc3)c(=O)c2=O)CC1` gave Mdm2-MdmX inh 65*, SKKanGAS inh 8, CSC inhib 55, T cruzi inh 28, aSyn UTR inh 88*, Mdm2-MdmX conf 53* and FLuc counter 39*.
`CC1=CC(C)(C)n2c(O)c(C3=NC(=S)NC3=O)c3cc(OC(=O)c4cccc5ccccc45)cc1c32` gave Mdm2-MdmX inh 77*, SKKanGAS inh 8, CSC inhib 23, T cruzi inh 41, aSyn UTR inh 34 and Mdm2-MdmX conf 14.
Screening O=[N+]([O-])c1cc(/C=N/NC(=S)Nc2ccccc2Cl)ccc1Cl returned Mdm2-MdmX inh 59*, CSC inhib 84* and Mdm2-MdmX conf 21.
For Oc1ccc(C[C@@H]2CNCCN2CCC23CC4CC(CC(C4)C2)C3)cc1 the results were Mdm2-MdmX inh 73*, SKKanGAS inh 7, CSC inhib 13, T cruzi inh 41, aSyn UTR inh -50, Mdm2-MdmX conf 24 and FLuc counter 64*.
`CCCc1n(CC)c2ccccc2[n+]1CC(O)COC1CCCCC1` (stereo unspecified) gave Mdm2-MdmX inh -14, SKKanGAS inh 0, CSC inhib -8, T cruzi inh 47 and aSyn UTR inh 25.
For CNc1snc(C)c1C(=O)OCC(=O)c1ccc(OC)c(F)c1 the results were Mdm2-MdmX inh -5 and CSC inhib 0.
For CCOC(=O)c1c(C)[nH]c(C(=O)OCC(=O)NCc2ccc(F)cc2)c1C the results were Mdm2-MdmX inh 78* and Mdm2-MdmX conf 13.
COc1ccc(-c2sc3cc4c(cc3c2C#CC2(N)CCCCC2)OCO4)cc1 was read as Mdm2-MdmX inh 79*, CSC inhib 130* and Mdm2-MdmX conf 30.
O=C1NN(c2ccccc2)C(=O)/C1=C/c1ccc(-c2ccc(C(=O)O)cc2)o1 was read as Mdm2-MdmX inh 11, SKKanGAS inh 11, CSC inhib -8, T cruzi inh 0 and aSyn UTR inh -38.
For CCN(CC)Cc1cc2[nH]c3c4ccc(Cl)cc4ncc3c2cc1OC the results were Mdm2-MdmX inh 54*, SKKanGAS inh -2, T cruzi inh 62*, aSyn UTR inh 11 and Mdm2-MdmX conf 24.
Screening CN1C(=O)/C(=C/c2cccc(Cl)c2)Sc2ccc(C(=O)N3CCOCC3)cc21 returned Mdm2-MdmX inh 30, SKKanGAS inh inconclusive, CSC inhib 13, T cruzi inh -1 and aSyn UTR inh -26.
Screening CCc1ccc2c(c1)cc(C)c1nnc(SCC(=O)Nc3cc(OC)c(OC)cc3C(=O)O)n12 returned Mdm2-MdmX inh 3, SKKanGAS inh 11, CSC inhib 8, T cruzi inh 1 and aSyn UTR inh 11.
`COc1cc2sc(-c3ccccc3OC)c(-c3ccc(OCCN4CCCCC4)cc3)c2cc1OC` gave Mdm2-MdmX inh 100*, CSC inhib 104*, Mdm2-MdmX conf 43* and FLuc counter 56*.
For C[C@@H]1O[C@@H](O[C@@H]2[C@@H](O)[C@H](OCCc3ccc(O)c(O)c3)O[C@H](CO)[C@H]2OC(=O)/C=C/c2ccc(O)c(O)c2)[C@H](O)[C@H](O)[C@H]1O the results were Mdm2-MdmX inh 14 and CSC inhib 12.
Cc1ccccc1Nc1c(-c2cccnc2)nc2ccccn12 was read as Mdm2-MdmX inh 29, SKKanGAS inh 0, CSC inhib 1, T cruzi inh -14 and aSyn UTR inh 32.
For O=[N+]([O-])c1cc(S(=O)(=O)C(F)(F)F)ccc1Sc1nc2ccccc2[nH]1 the results were Mdm2-MdmX inh 57*, SKKanGAS inh 99*, CSC inhib 113*, T cruzi inh -9, aSyn UTR inh -20 and Mdm2-MdmX conf 12.
Screening COc1ccc(CC(=O)O/N=C(\N)Cc2ccc(OC)cc2)cc1 returned Mdm2-MdmX inh 11, SKKanGAS inh 2, CSC inhib -11, T cruzi inh -7 and aSyn UTR inh -4.
Screening Cc1ccc(NC(=O)CSc2nc3c([nH]c4ccccc43)c(=O)n2C)cc1 returned Mdm2-MdmX inh 38, SKKanGAS inh -9, CSC inhib 15, T cruzi inh 11 and aSyn UTR inh 32.
`CCOC(=O)c1[nH]c(C)c(C(=O)Nc2ccccc2C)c1C` gave Mdm2-MdmX inh 56*, SKKanGAS inh -5, T cruzi inh -71, aSyn UTR inh -27, Mdm2-MdmX conf 62* and FLuc counter 49*.
`Cc1cc(C)cc(C(=O)N2CC(=O)Nc3ccccc32)c1` gave Mdm2-MdmX inh 58*, SKKanGAS inh -2, CSC inhib 51, T cruzi inh 15, aSyn UTR inh 110*, Mdm2-MdmX conf 60* and FLuc counter 77*.
COc1ccccc1-c1sc2ccccc2c1-c1ccc(OCCN2CCOCC2)cc1 was read as Mdm2-MdmX inh 34.
Screening CCOc1ccc(CCNC(=O)Cn2ncn3nc(-c4ccc(OC)cc4)cc3c2=O)cc1OCC returned Mdm2-MdmX inh 59*, SKKanGAS inh 6, CSC inhib -6, T cruzi inh -12, aSyn UTR inh 0 and Mdm2-MdmX conf 11.
